Measurements as given in ChEMBL document CHEMBL1212817, “Design and synthesis of C-2 substituted thiazolo and dihydrothiazolo ring-fused 2-pyridones: pilicides with increased antivirulence activity” (J Med Chem, 2010).

Key:
[1] = test system: Escherichia coli; experiment: Antibacterial activity against Escherichia coli UTI89 assessed as number of wells with agglutination by hemagglutinination assay; type: functional
How it was run: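 UTI89 grown with pilicide at 250 μM; culture piliation then scored by hemagglutination titer, expressed as number of wells with agglutination (2ⁿ); value is the average of duplicate runs.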

[2] = biological target: T1, Chaperone protein PapD (Escherichia coli, UniProt P15319); experiment: Inhibition of Escherichia coli UTI89 PapD chaperon assessed as inhibition of biofilm formation
T1 sequence (P15319 whole entry): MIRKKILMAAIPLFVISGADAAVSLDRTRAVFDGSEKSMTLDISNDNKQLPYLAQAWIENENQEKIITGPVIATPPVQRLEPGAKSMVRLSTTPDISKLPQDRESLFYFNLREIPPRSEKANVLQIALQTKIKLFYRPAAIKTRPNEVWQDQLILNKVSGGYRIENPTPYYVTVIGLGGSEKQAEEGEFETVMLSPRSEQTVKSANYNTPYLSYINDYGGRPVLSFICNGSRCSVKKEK
How it was run: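 Pilus-dependent biofilm assay with whole E. coli UTI89 grown on polyvinylchloride in the presence of pilicide; biofilm amount taken as readout of piliation block. IC50 calculated from 16-32 data points at every concentration.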

O=C(O)c1c(-c2ccccc2)sc2c(C3CC3)c(Cc3cccc4ccccc34)cc(=O)n12
Activity [1]: 4.5

COc1ccc(-c2sc3c(C4CC4)c(Cc4cccc5ccccc45)cc(=O)n3c2C(=O)O)cc1
IC50 [2]: Not Active

O=C(c1ccccc1)c1sc2c(C3CC3)c(Cc3cccc4ccccc34)cc(=O)n2c1C(=O)O
IC50 [2]: Not Active

Cc1cccc(-c2sc3c(C4CC4)c(Cc4cccc5ccccc45)cc(=O)n3c2C(=O)O)c1
Activity [1]: 3

O=C(O)c1c(-c2ccc3[nH]ccc3c2)sc2c(C3CC3)c(Cc3cccc4ccccc34)cc(=O)n12
IC50 [2]: Not Active

O=C(O)c1c(-c2ccsc2)sc2c(C3CC3)c(Cc3cccc4ccccc34)cc(=O)n12
Activity [1]: 3.5

O=C(O)c1c(Cc2ccccc2)sc2c(C3CC3)c(Cc3cccc4ccccc34)cc(=O)n12
Activity [1]: 3
